Data reported in PMC6875695 (Journal of controlled release : official journal of the …, 2019).

What was measured:
HIV-1ADA = test: EC50 assay in MDM, HIV-1 RT activity; type: cell-based; details: Human immunodeficiency virus 1, 240 h
Outline: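 Human monocytes differentiated to macrophages with MCSF (1000 U/mL) for 7 days, then seeded at 0.15 × 10^6 cells/well and kept at 37 °C, 5% CO2. Cells were pretreated 2 h with test compound (0.1–1000 nM) and challenged with HIV-1ADA at MOI 0.1 for 4 h. After a PBS wash they were re-fed drug-containing medium at the same concentrations. Supernatant RT activity was read 10 days post-challenge.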

HIV-1NL4–3-eGFP = test: EC50 assay in CEM-CD4+ T-cells, HIV-1 RT activity; type: cell-based; details: Human immunodeficiency virus 1, T-cell, 240 h
HIV-1 = details: no reference given; cited from earlier work

In the case of Cc1cc(/C=C/C#N)cc(C)c1Nc1ccnc(Nc2ccc(C#N)cc2)n1 [RPV, rilpivirine], the EC50 (HIV-1ADA) is listed as 1.9 nM, the EC50 (HIV-1NL4–3-eGFP) is listed as 0.8 nM and the “protein-adjusted 90% inhibitory concentration (PA-IC90)” value (HIV-1) is listed as 0.012 µg/mL.
